Converted amounts (≈) assume the structure as drawn.
What was measured:
Type in all cases: functional
[1] = tested on: Radical scavenging activity; assay: Antioxidant activity assessed as DPPH free radical scavenging activity after 20 min by UV-Vis spectrophotometric analysis; design: concentration or dose not given beside the values
In short: (§1)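 DPPH radical scavenging: samples were held at room temperature for 20 min in the dark, and absorbance was read at 517 nm. The control contained DMSO without compound, and methanol was used for baseline correction. Scavenging percentage was calculated from the absorbances.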

[2] = tested on: Radical scavenging activity; assay: Antioxidant activity assessed as DPPH free radical scavenging activity at 0.6 ug/mL after 20 min by UV-Vis spectrophotometric analysis
In short: (§2)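 DPPH radical scavenging: samples held at room temperature for 20 min in the dark, then absorbance read at 517 nm. Control was DMSO without compound; methanol used for baseline correction. Percent scavenging calculated from absorbance relative to control.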

[3] = tested on: Radical scavenging activity; assay: Antioxidant activity assessed as DPPH free radical scavenging activity at 4 ug/mL after 20 min by UV-Vis spectrophotometric analysis; in short: as §2
[4] = tested on: Radical scavenging activity; assay: Antioxidant activity assessed as DPPH free radical scavenging activity at 0.8 ug/mL after 20 min by UV-Vis spectrophotometric analysis; in short: as §2
[5] = tested on: Radical scavenging activity; assay: Antioxidant activity assessed as DPPH free radical scavenging activity at 2 ug/mL after 20 min by UV-Vis spectrophotometric analysis; in short: as §2
[6] = tested on: Radical scavenging activity; assay: Antioxidant activity assessed as DPPH free radical scavenging activity at 3 ug/mL after 20 min by UV-Vis spectrophotometric analysis; in short: as §2
[7] = tested on: Radical scavenging activity; assay: Antioxidant activity assessed as DPPH free radical scavenging activity at 0.1 ug/mL after 20 min by UV-Vis spectrophotometric analysis; in short: as §2
[8] = tested on: Radical scavenging activity; assay: Antioxidant activity assessed as DPPH free radical scavenging activity at 0.4 ug/mL after 20 min by UV-Vis spectrophotometric analysis; in short: as §2
[9] = tested on: Radical scavenging activity; assay: Antioxidant activity assessed as DPPH free radical scavenging activity at 0.2 ug/mL after 20 min by UV-Vis spectrophotometric analysis; in short: as §2
[10] = tested on: Radical scavenging activity; assay: Antioxidant activity assessed as DPPH free radical scavenging activity at 1 ug/mL after 20 min by UV-Vis spectrophotometric analysis; in short: as §2
[11] = tested on: Bacillus thuringiensis; assay: Antibacterial activity against Bacillus thuringiensis MTCC 6941 assessed as growth inhibition at 100 ug/disk after 24 hr by disk diffusion method; conditions: MTCC 6941, 24 h, read-out: DIZ
In short: (§3)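 Disk diffusion on nutrient agar. Strains kept on NA slants at 37 °C and subcultured in nutrient broth before testing. A log-phase culture was spread on solidified medium, and sterile disks were loaded with compound from DMSO stock. DMSO served as control, with commercial antibiotics for reference. Plates ran 24 h at 37 °C, and inhibition zones (mm) were read in quadruplicate.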

[12] = tested on: Radical scavenging activity; assay: Antioxidant activity assessed as DPPH free radical scavenging activity at 20 ug/mL after 20 min by UV-Vis spectrophotometric analysis; in short: as §1
[13] = tested on: Pseudomonas aeruginosa; assay: Antibacterial activity against Pseudomonas aeruginosa MTCC 2581 assessed as growth inhibition at 100 ug/disk after 24 hr by disk diffusion method; conditions: MTCC 2581, 24 h, read-out: DIZ; in short: as §3
[14] = tested on: Radical scavenging activity; assay: Antioxidant activity assessed as DPPH free radical scavenging activity at 60 ug/mL after 20 min by UV-Vis spectrophotometric analysis; in short: as §1
[15] = tested on: Radical scavenging activity; assay: Antioxidant activity assessed as DPPH free radical scavenging activity at 500 ug/mL after 20 min by UV-Vis spectrophotometric analysis; in short: as §1
[16] = tested on: Radical scavenging activity; assay: Antioxidant activity assessed as DPPH free radical scavenging activity at 40 ug/mL after 20 min by UV-Vis spectrophotometric analysis; in short: as §1
[17] = tested on: Radical scavenging activity; assay: Antioxidant activity assessed as DPPH free radical scavenging activity at 300 ug/mL after 20 min by UV-Vis spectrophotometric analysis; in short: as §1
[18] = tested on: Athelia rolfsii; assay: Antifungal activity against Athelia rolfsii ITCC 6181 by food poisoning method; conditions: Agroathelia rolfsii
In short: (§4)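 Poisoned food technique on PDA at several concentrations. A 5 mm mycelial plug from the growing edge of a 2-week-old colony was placed inoculum-side down at the plate centre. Plates incubated at 27 °C until control growth was nearly complete. Colony diameter measured, percent inhibition calculated against control, LC50 derived. Four replicates per treatment.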

[19] = tested on: Radical scavenging activity; assay: Antioxidant activity assessed as DPPH free radical scavenging activity at 400 ug/mL after 20 min by UV-Vis spectrophotometric analysis; in short: as §1
[20] = tested on: Xanthomonas oryzae; assay: Antibacterial activity against Xanthomonas oryzae ITCC B-47 assessed as as growth inhibition at 100 ug/disk after 24 hr by disk diffusion method; conditions: ITCC B-47, 24 h, read-out: DIZ
[21] = tested on: Radical scavenging activity; assay: Antioxidant activity assessed as DPPH free radical scavenging activity at 100 ug/mL after 20 min by UV-Vis spectrophotometric analysis; in short: as §1
[22] = tested on: Rhizoctonia solani; assay: Antifungal activity against Rhizoctonia solani ITCC 5563 by food poisoning method; in short: as §4
[23] = tested on: Staphylococcus aureus; assay: Antibacterial activity against Staphylococcus aureus MTCC 3160 assessed as growth inhibition at 100 ug/disk after 24 hr by disk diffusion method; conditions: MTCC 3160, 24 h, read-out: DIZ; in short: as §3
[24] = tested on: Klebsiella pneumoniae; assay: Antibacterial activity against Klebsiella pneumoniae MTCC 7028 assessed as growth inhibition at 100 ug/disk after 24 hr by disk diffusion method; conditions: MTCC 7028, 24 h, read-out: DIZ; in short: as §3
[25] = tested on: Dickeya chrysanthemi; assay: Antibacterial activity against Erwinia chrysanthemi ITCC B-40 assessed as as growth inhibition at 100 ug/disk after 24 hr by disk diffusion method; conditions: ITCC B-40, 24 h, read-out: DIZ; in short: as §3
[26] = tested on: Bacillus pumilus; assay: Antibacterial activity against Bacillus pumilus MTCC 2466 assessed as growth inhibition at 100 ug/disk after 24 hr by disk diffusion method; conditions: MTCC 2466, 24 h, read-out: DIZ; in short: as §3
[27] = tested on: Radical scavenging activity; assay: Antioxidant activity assessed as DPPH free radical scavenging activity at 200 ug/mL after 20 min by UV-Vis spectrophotometric analysis; in short: as §1
[28] = tested on: Radical scavenging activity; assay: Antioxidant activity assessed as DPPH free radical scavenging activity at 80 ug/mL after 20 min by UV-Vis spectrophotometric analysis; in short: as §1
[29] = tested on: Radical scavenging activity; assay: Antioxidant activity assessed as DPPH free radical scavenging activity at 10 ug/mL after 20 min by UV-Vis spectrophotometric analysis; in short: as §1
[30] = tested on: Xanthomonas oryzae; assay: Antibacterial activity against Xanthomonas oryzae ITCC B-47 assessed as as growth inhibition at 25 ug/disk after 24 hr by disk diffusion method; conditions: ITCC B-47, 24 h, read-out: DIZ
[31] = tested on: Pseudomonas aeruginosa; assay: Antibacterial activity against Pseudomonas aeruginosa MTCC 2581 assessed as growth inhibition at 25 ug/disk after 24 hr by disk diffusion method; conditions: MTCC 2581, 24 h, read-out: DIZ
[32] = tested on: Staphylococcus aureus; assay: Antibacterial activity against Staphylococcus aureus MTCC 3160 assessed as growth inhibition at 25 ug/disk after 24 hr by disk diffusion method; conditions: MTCC 3160, 24 h, read-out: DIZ
[33] = tested on: Bacillus thuringiensis; assay: Antibacterial activity against Bacillus thuringiensis MTCC 6941 assessed as growth inhibition at 25 ug/disk after 24 hr by disk diffusion method; conditions: MTCC 6941, 24 h, read-out: DIZ
[34] = tested on: Klebsiella pneumoniae; assay: Antibacterial activity against Klebsiella pneumoniae MTCC 7028 assessed as growth inhibition at 25 ug/disk after 24 hr by disk diffusion method; conditions: MTCC 7028, 24 h, read-out: DIZ
[35] = tested on: Bacillus pumilus; assay: Antibacterial activity against Bacillus pumilus MTCC 2466 assessed as growth inhibition at 25 ug/disk after 24 hr by disk diffusion method; conditions: MTCC 2466, 24 h, read-out: DIZ
[36] = tested on: Dickeya chrysanthemi; assay: Antibacterial activity against Erwinia chrysanthemi ITCC B-40 assessed as as growth inhibition at 25 ug/disk after 24 hr by disk diffusion method; conditions: ITCC B-40, 24 h, read-out: DIZ

## O=C(O)c1cc(O)c(O)c(O)c1 [GALLIC ACID]
[1]
  Activity: 21.4%
  IC50: 1.28 µg/mL (≈ 7.52 µM)
[2]
  Activity: 28%
[3]
  Activity: 89.9%
[4]
  Activity: 34.4%
[5]
  Activity: 73.6%
[6]
  Activity: 88.9%
[7]
  Activity: 13.9%
[8]
  Activity: 21.4%
[9]
  Activity: 15.8%
[10]
  Activity: 41%

## O=[N+]([O-])c1cccc(C2CC(c3ccc(F)cc3)=Cc3n[nH]c(O)c32)c1 (stereo unspecified)
[11]
  zone of inhibition at 100 µg/disc: 0 mm
[12]
  Activity: 35.9%
[13]
  zone of inhibition at 100 µg/disc: 0 mm
[1]
  Activity: 67.9%
  IC50: 19.81 µg/mL (≈ 56.4 µM)
[14]
  Activity: 86.4%
[15]
  Activity: 91.1%
[16]
  Activity: 67.9%
[17]
  Activity: 90.5%
[18]
  LC50: 796 µg/mL (≈ 2270 µM)
[19]
  Activity: 90.9%
[20]
  zone of inhibition at 100 µg/disc: 0 mm
[21]
  Activity: 90.8%
[22]
  LC50: 528 µg/mL (≈ 1500 µM)
[23]
  zone of inhibition at 100 µg/disc: 0 mm
[24]
  zone of inhibition at 100 µg/disc: 0 mm
[25]
  zone of inhibition at 100 µg/disc: 0 mm
[26]
  zone of inhibition at 100 µg/disc: 0 mm
[27]
  Activity: 92.3%
[28]
  Activity: 90.1%
[29]
  Activity: 22.6%

## COc1ccc(C2CC(c3ccc4c(c3)OCO4)=Cc3n[nH]c(O)c32)cc1 (stereo unspecified)
[11]
  zone of inhibition at 100 µg/disc: 0 mm
[12]
  Activity: 30.4%
[13]
  zone of inhibition at 100 µg/disc: 0 mm
[1]
  Activity: 56.1%
  IC50: 25.2 µg/mL (≈ 69.5 µM)
[14]
  Activity: 84.2%
[15]
  Activity: 90.1%
[16]
  Activity: 56.1%
[17]
  Activity: 89.8%
[18]
  LC50: 897 µg/mL (≈ 2480 µM)
[19]
  Activity: 89.9%
[20]
  zone of inhibition at 100 µg/disc: 0 mm
[21]
  Activity: 90.7%
[22]
  LC50: 643 µg/mL (≈ 1770 µM)
[23]
  zone of inhibition at 100 µg/disc: 0 mm
[24]
  zone of inhibition at 100 µg/disc: 0 mm
[25]
  zone of inhibition at 100 µg/disc: 0 mm
[26]
  zone of inhibition at 100 µg/disc: 0 mm
[27]
  Activity: 91.9%
[28]
  Activity: 89.5%
[29]
  Activity: 19%

## NC[C@H]1O[C@H](O[C@H]2[C@H](O)[C@@H](O[C@H]3O[C@H](CO)[C@@H](O)[C@H](N)[C@H]3O)[C@H](N)C[C@@H]2N)[C@H](O)[C@@H](O)[C@@H]1O [KANAMYCIN]
[30]
  zone of inhibition at 25 µg/disc: 0 mm
[31]
  zone of inhibition at 25 µg/disc: 0 mm
[32]
  zone of inhibition at 25 µg/disc: 10 mm
[33]
  zone of inhibition at 25 µg/disc: 15 mm
[34]
  zone of inhibition at 25 µg/disc: 15 mm
[35]
  zone of inhibition at 25 µg/disc: 0 mm
[36]
  zone of inhibition at 25 µg/disc: 0 mm

## COc1ccc(C2CC(c3ccc(Cl)c(Cl)c3)=Cc3n[nH]c(O)c32)cc1 (stereo unspecified)
[11]
  zone of inhibition at 100 µg/disc: 0 mm
[12]
  Activity: 31%
[13]
  zone of inhibition at 100 µg/disc: 0 mm
[1]
  Activity: 48.5%
  IC50: 40.98 µg/mL (≈ 106 µM)
[14]
  Activity: 86.1%
[15]
  Activity: 91.3%
[16]
  Activity: 48.6%
[17]
  Activity: 90.7%
[18]
  LC50: 1030 µg/mL (≈ 2660 µM)
[19]
  Activity: 91.3%
[20]
  zone of inhibition at 100 µg/disc: 0 mm
[21]
  Activity: 91.1%
[22]
  LC50: 776 µg/mL (≈ 2000 µM)
[23]
  zone of inhibition at 100 µg/disc: 0 mm
[24]
  zone of inhibition at 100 µg/disc: 0 mm
[25]
  zone of inhibition at 100 µg/disc: 0 mm
[26]
  zone of inhibition at 100 µg/disc: 0 mm
[27]
  Activity: 91.5%
[28]
  Activity: 90.4%
[29]
  Activity: 17.6%

Source: ChEMBL document CHEMBL3045565, “Microwave synthesis, characterization and bio-efficacy evaluation of novel chalcone based 6-carbethoxy-2-cyclohexen-1-one and 2H-indazol-3-ol derivatives” (Eur J Med Chem, 2013)
